Experimental data pooled from the literature.
Protocols differ between the studies behind these lines.
Target: Calcium/calmodulin-dependent protein kinase kinase 1 (CAMKK1, Homo sapiens, UniProt Q8N5S9)

Structure (SMILES) | assay | conditions | remaining binding [%]
O=C(Nc1cccnn1)N1CC(C/C=C/c2cncc(Oc3ccc(C(F)(F)F)cn3)n2)C1 | cell-free assay, competition with immobilised ligand | 1 µM | 100
CN(C)c1ncc(F)c(-c2cnn3ncccc23)n1 | binding | 1 µM | 90
c1cncc(-c2cccc(Nc3nccc(NC4CCCCC4)n3)c2)c1 | binding, competition with immobilised ligand | 10 µM | 68
N[C@H]1CCN(c2nccc(-c3cnn4ncccc34)n2)C1 | binding | 1 µM | 100
FC(F)(F)Oc1cccc(-c2cnc3ccc(-c4ccncc4)nn23)c1 | cell-free assay, competition with immobilised ligand | 5 µM | 43
O=C(Nc1cnc(Oc2ccc(F)cc2)nc1)N1CCc2ncccc2[C@@H]1c1ccc(F)cc1 | cell-free assay, competition with immobilised ligand | 1 µM | 92
CN(C)c1nccc(-c2cnn3ncccc23)n1 | binding | 1 µM | 78
O=C(NCC1CCOCC1)c1n[nH]cc1NC(=O)c1c(F)cccc1F | binding, competition with immobilised ligand | 1 µM | 88
Cc1nc(C2CCN(C(=O)c3ccc(OC(F)(F)F)cc3N)CC2)c2ncc(N3CCN(C)CC3)cc2n1 | cell-free assay, competition with immobilised ligand | 1 µM | 100
COc1cnc(Nc2cccc(S(N)(=O)=O)c2)nc1N1CCN(c2ccccc2)C(=O)C1 | binding, competition with immobilised ligand | 1 µM | 100
O=C(O)[C@@H]1[C@@H](Cn2nnc3ccccc3c2=O)CC[C@H]1C(=O)c1ccc(OCCC2CCOCC2)cc1 | cell-free assay, competition with immobilised ligand | 1 µM | 100
CN(C)c1nccc(-c2cnc3ncccn23)n1 | binding | 1 µM | 100
CS(=O)(=O)NCC[C@H](NC(=O)c1cncc2c1cnn2-c1ccc(F)cc1)c1ccnc(S(C)(=O)=O)c1 | cell-free assay, competition with immobilised ligand | 1 µM | 100
O=C(NCCCN1CCOCC1)c1ccc(Nc2nccc(-c3cc4ccccc4s3)n2)cc1 | binding, competition with immobilised ligand | 1 µM | 80
F[C@@H]1CCN(c2nccc(-c3cnn4ncccc34)n2)C1 | binding | 1 µM | 100
C=CC(=O)N1CCC(C(=O)NCC(=O)N2CCN(c3nc(-c4cnc(N)nc4C(F)F)nc(N4CCOCC4)n3)CC2)CC1 | binding, competition with immobilised ligand | 1 µM | 96
c1cnn2ncc(-c3ccnc(N4CCC45COC5)n3)c2c1 | binding | 1 µM | 97
COc1cnc(Nc2cccc(S(N)(=O)=O)c2)nc1N1CCN(c2ccccc2)CC1 | binding, competition with immobilised ligand | 1 µM | 92
O=C(c1ccc(Nc2ncc(Cl)c(-c3cc4ccccc4s3)n2)cc1)N1CCC(N2CCCC2)CC1 | binding, competition with immobilised ligand | 1 µM | 91
C[C@@H]1CCN(c2nccc(-c3cnn4ncccc34)n2)C1 | binding | 1 µM | 87
O=C(c1ccc(Nc2nccc(-c3cc4ccccc4s3)n2)cc1)N1CCC(N2CCCC2)CC1 | binding, competition with immobilised ligand | 1 µM | 93
CNCc1ccccc1-c1csc([C@H](C)Nc2nc(C)nc3cc(OC)c(OC)cc23)c1 | cell-free assay, competition with immobilised ligand | 1 µM | 99
